Experimental findings from ChEMBL document CHEMBL1127739, “Newly discovered stereochemical requirements in the side-chain conformation of delta opioid agonists for recognizing opioid delta receptors” (J Med Chem, 1994) are described below.

One test deals with Mu-type opioid receptor (Cavia porcellus, UniProt P97266). In words: Effective concentration was measured towards mu opioid receptor using guinea pig ileum (GPI, mu) bioassay in vitro. The class given is tissue-based. Summed up: (§1)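 Electrically stimulated MVD (male ICR mice, 25–30 g) and GPI longitudinal muscle-myenteric plexus (male Hartley guinea pigs, 150–400 g) in 37 °C oxygenated Krebs, magnesium-free for MVD. Tension 1 g (MVD 0.5 g); stimulation 0.1 Hz, 0.4-ms pulses (MVD 2.0 ms), supramaximal voltage.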
Mu-type opioid receptor, sequence (P97266 whole entry): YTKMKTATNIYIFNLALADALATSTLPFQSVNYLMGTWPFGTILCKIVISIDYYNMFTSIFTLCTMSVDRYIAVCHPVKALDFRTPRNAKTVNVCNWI

Test [1] concerns the target Delta-type opioid receptor (Mus musculus, UniProt P32300). The test is described as follows: Effective concentration was measured towards delta opioid receptor using mouse vas deferens(MVD, delta) bioassay in vitro. Summed up: as §1
Test [2] concerns the target Opioid receptors; mu & delta (Homo sapiens) (UniProt P41143+P35372). In words: Selectivity is the ratio between EC50 values GPI(mu) and MVD(delta). The test is classed as protein assay. The gist of the method: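 Electrically stimulated MVD (male ICR mice, 25–30 g) and GPI longitudinal muscle-myenteric plexus (male Hartley guinea pigs, 150–400 g) in 37 °C oxygenated Krebs, magnesium-free for MVD. Tension 1 g (MVD 0.5 g); stimulation 0.1 Hz, 0.4-ms pulses (MVD 2.0 ms), supramaximal voltage. Agonist applied 3 min; percent inhibition of contraction height.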

Test [3] can be described thus: Selectivity is the ratio between IC50 values of [3H]CTOP and [3H][p-Cl-phe4]-DPDPE. Summed up:
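Brain membranes were homogenised in 50 mM Tris-HCl pH 7.4, pelleted at 48000g, and preincubated at 25 °C for 30 min to strip endogenous peptides. Buffer contained BSA, bestatin, bacitracin, captopril and toluenesulfonyl fluoride. δ radioligand was [3H][D-Pen2,p-Cl-Phe4,D-Pen5]enkephalin 0.75 nM; μ was [3H]CTOP 0.5 nM. Ten concentrations over 800-fold, in duplicate. Nonspecific binding used 10 μM naltrexone. Incubated 25 °C for 3 h, then filtered and counted.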

Delta-type opioid receptor, sequence (P32300 whole entry): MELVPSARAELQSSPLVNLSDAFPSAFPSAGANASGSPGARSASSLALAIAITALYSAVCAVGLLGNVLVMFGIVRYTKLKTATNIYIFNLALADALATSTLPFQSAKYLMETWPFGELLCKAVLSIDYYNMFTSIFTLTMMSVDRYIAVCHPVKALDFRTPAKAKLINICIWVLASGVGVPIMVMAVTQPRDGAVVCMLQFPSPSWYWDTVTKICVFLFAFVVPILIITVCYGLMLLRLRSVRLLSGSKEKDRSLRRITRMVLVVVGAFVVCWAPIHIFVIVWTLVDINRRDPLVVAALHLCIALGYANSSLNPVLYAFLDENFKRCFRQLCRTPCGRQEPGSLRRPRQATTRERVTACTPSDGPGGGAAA
Opioid receptors; mu & delta (Homo sapiens), sequence (P35372 whole entry, looked up): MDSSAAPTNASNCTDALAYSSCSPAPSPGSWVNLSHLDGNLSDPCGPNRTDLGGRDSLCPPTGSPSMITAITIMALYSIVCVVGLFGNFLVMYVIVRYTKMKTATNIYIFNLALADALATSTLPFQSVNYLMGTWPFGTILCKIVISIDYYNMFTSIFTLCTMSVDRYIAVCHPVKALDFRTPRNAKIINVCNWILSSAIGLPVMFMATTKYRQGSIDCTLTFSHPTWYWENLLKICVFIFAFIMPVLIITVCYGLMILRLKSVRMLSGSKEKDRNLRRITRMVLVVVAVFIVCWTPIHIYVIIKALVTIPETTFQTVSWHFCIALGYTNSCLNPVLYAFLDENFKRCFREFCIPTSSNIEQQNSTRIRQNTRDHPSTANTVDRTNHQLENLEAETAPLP
Opioid receptors; mu & delta (Homo sapiens), sequence (P41143 whole entry, looked up): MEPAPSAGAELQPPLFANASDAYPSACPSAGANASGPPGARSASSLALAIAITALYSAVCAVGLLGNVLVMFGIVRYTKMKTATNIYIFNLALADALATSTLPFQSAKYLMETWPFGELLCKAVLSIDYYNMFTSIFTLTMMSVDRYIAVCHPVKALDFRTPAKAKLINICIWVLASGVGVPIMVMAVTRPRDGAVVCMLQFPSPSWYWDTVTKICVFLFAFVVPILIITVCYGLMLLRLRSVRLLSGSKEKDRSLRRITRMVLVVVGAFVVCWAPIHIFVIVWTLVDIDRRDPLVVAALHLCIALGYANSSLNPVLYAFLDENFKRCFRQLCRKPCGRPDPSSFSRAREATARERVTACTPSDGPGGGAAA

By EC50 is commonly meant the concentration giving half of the maximal effect. High values mean lower potency in that assay, low ones higher potency in that assay. Turning to `Cc1cc(O)cc(C)c1[C@H](C)[C@H](N)C(=O)N[C@H]1C(=O)NCC(=O)N[C@@H](Cc2ccccc2)C(=O)N[C@@H](C(=O)O)C(C)(C)SSC1(C)C`, the results for the concentration giving a half-maximal response (EC50) (at Mu-type opioid receptor; in test [1]) were 293 nM and 168 nM, respectively. Moreover, the Selectivity in test [2] turned out to be 1.74; in test [3], 3.4.

For the molecule `Cc1cc(O)cc(C)c1[C@H](C)[C@H](N)C(=O)N[C@H](C)C(=O)N[C@@H](Cc1ccccc1)C(=O)N[C@@H](CC(=O)O)C(=O)N[C@H](C(=O)N[C@H](C(=O)NCC(N)=O)C(C)C)C(C)C`, the EC50 was determined as 3840 nM on Mu-type opioid receptor and 0.66 nM in test [1]. In addition, the Selectivity in test [2] is 5820; in test [3] it was 5740.
